# Measurements: ChEMBL document CHEMBL5325429, “Antibacterial and antibiofilm activity of permanently ionized quaternary ammonium fluoroquinolones” (Eur J Med Chem, 2023)
# Where a name gives a salt, the structure may show the parent alone. Calls of active or inactive are those of the source. The rule behind the calls is not given here.
# How the values were obtained:
# [1] = test system: Staphylococcus aureus; experiment: Antibacterial activity against Staphylococcus aureus ATCC 29213 assessed as bacterial growth inhibition incubated for 24 hrs by broth microdilution assay; type: functional
# In short: (§1)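 Broth microdilution per CLSI. Colonies from overnight Mueller Hinton agar were suspended in 0.9% saline, set by densitometer, and diluted in cation-adjusted MHB to 1×10^6 CFU/mL. This was mixed 1:1 with compound and incubated 24 h at 37 °C. A600 was read versus untreated control and checked visually. Screen at 50 μM; compounds with ≥80% inhibition went to MIC testing at 75–0.78 μM. […] Two independent experiments, three technical replicates each.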
# [2] = test system: Pseudomonas aeruginosa; experiment: Antibacterial activity against Pseudomonas aeruginosa ATCC 27853 assessed as bacterial growth inhibition incubated for 24 hrs by broth microdilution assay; type: functional; in short: as §1
# [3] = test system: Pseudomonas aeruginosa; experiment: Antibiofilm activity against Pseudomonas aeruginosa ATCC 15442 assessed as reduction in bacterial viability at 10 to 50 uM incubated for 18 hrs; type: functional; settings: dose 10-50 µM
# In short: (§2)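 Biofilm viability by resazurin. 10^6 CFU/mL TSB culture was exposed to compound (50x DMSO stock) for 18 h at 37 °C with shaking at 220 rpm. Biofilm was washed once with PBS and stained with resazurin (1:20 in PBS) in the dark at 37 °C for about 1 h (P. aeruginosa) or about 30 min (S. aureus). Fluorescence ex 560/em 590 is given as % of untreated control.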
# [4] = Selectivity index, ratio of CC50 for cytotoxicity against mouse BALB/3T3 clone A31 cells to MIC for antibacterial activity against Pseudomonas aeruginosa ATCC 27853 assessed as bacterial growth inhibition; type: toxicity, cell-based; settings: read-out: Selectivity Index
# [5] = test system: Staphylococcus aureus; experiment: Antibiofilm activity against Staphylococcus aureus ATCC 25923 assessed as reduction in bacterial viability at 50 uM incubated for 18 hrs by resazurin staining based assay relative to control
# [6] = Cytotoxicity against mouse BALB/3T3 clone A31 cells assessed as viable cells at 200 uM incubated for 48 hrs by celltiter glo luminescent assay relative to control; type: toxicity, cell-based; settings: read-out: Activity
# [7] = test system: Staphylococcus aureus; experiment: Antibiofilm activity against Staphylococcus aureus ATCC 25923 assessed as assessed as log 10 reduction in CFU at 200 uM incubated for 18 hrs; type: functional
# In short: (§3)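 Post-exposure CFU count. Biofilms were grown 18 h at 37 °C, 220 rpm, from a 10^6 CFU/mL TSB culture. Planktonic cells were removed, then compound (50x DMSO stock) in fresh TSB was added for a further 24 h. Wells were PBS-washed, scraped into PBS, serially diluted 10-fold and spotted on agar. After 24 h incubation, spots with 3–30 colonies were counted and reported as log10 cells/mL. Two experiments on different days, two technical replicates each.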
# [8] = test system: Pseudomonas aeruginosa; experiment: Antibiofilm activity against Pseudomonas aeruginosa ATCC 15442 assessed as reduction in bacterial viability incubated for 18 hrs; type: functional; in short: as §2
# [9] = test system: Staphylococcus aureus; experiment: Antibiofilm activity against Staphylococcus aureus ATCC 25923 assessed as reduction in bacterial biomass at 50 uM incubated for 18 hrs by crystal violet staining based assay relative to control; type: functional; parameters: scale not given: the % may be the effect or the level left
# In short: (§4)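 Pre-exposure biofilm: 10^6 CFU/mL TSB culture with compound (50x DMSO stock), 18 h at 37 °C, shaken at 220 rpm. After the resazurin read, biofilms were ethanol-fixed for 15 min, dried, and stained 5 min with 100x-diluted crystal violet. After two water washes, dye was solubilised in 96% ethanol for about 1 h and read at A595. Total biomass is expressed as % of untreated control.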
# [10] = Cytotoxicity against mouse BALB/3T3 clone A31 cells upto 50 uM incubated for 48 hrs by celltiter glo luminescent assay; type: toxicity, cell-based; settings: balb/3t3 clone a31, 48 h
# [11] = test system: Staphylococcus aureus; experiment: Antibiofilm activity against Staphylococcus aureus ATCC 25923 assessed as reduction in bacterial biomass at 50 uM incubated for 18 hrs; type: functional, organism-based; in short: as §4
# [12] = test system: Pseudomonas aeruginosa; experiment: Antibiofilm activity against Pseudomonas aeruginosa ATCC 15442 assessed as log 10 reduction in CFU at 200 uM incubated for 18 hrs; type: functional; in short: as §3
# [13] = Cytotoxicity against mouse BALB/3T3 clone A31 cells incubated for 48 hrs by celltiter glo luminescent assay; type: toxicity, cell-based
# [14] = test system: Pseudomonas aeruginosa; experiment: Antibiofilm activity against Pseudomonas aeruginosa ATCC 15442 assessed as reduction in bacterial biomass at 10 to 50 uM incubated for 18 hrs by crystal violet staining based assay; type: functional, organism-based; settings: dose 10-50 µM; in short: as §4
# [15] = Selectivity index, ratio of CC50 for cytotoxicity against mouse BALB/3T3 clone A31 cells to MIC for antibacterial activity against Staphylococcus aureus ATCC 29213 assessed as bacterial growth inhibition; type: toxicity, cell-based; settings: read-out: Selectivity Index
# [16] = test system: Pseudomonas aeruginosa; experiment: Antibiofilm activity against Pseudomonas aeruginosa ATCC 15442 assessed as reduction in bacterial biomass incubated for 18 hrs by crystal violet staining based assay; type: functional; in short: as §4
# [17] = test system: Pseudomonas aeruginosa; experiment: Antibiofilm activity against Pseudomonas aeruginosa ATCC 15442 assessed as reduction in biofilm formation at 5 to 25 uM incubated for 18 hrs relative to control; type: functional; parameters: scale not given: the % may be the effect or the level left; settings: dose 5-25 µM
# In short: (§5)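 Pre-exposure biofilm assay. Inoculum: TSA colonies grown in TSB at 37 °C, 220 rpm, to OD 0.3–0.35, then diluted 100-fold to about 10^6 CFU/mL. Culture was mixed with compound (50x DMSO stock) and shaken at 220 rpm for 18 h at 37 °C. Biofilm was read by resazurin fluorescence (ex 560/em 590) and by crystal violet A595, as % of untreated control.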
# [18] = test system: Pseudomonas aeruginosa; experiment: Antibiofilm activity against Pseudomonas aeruginosa ATCC 15442 assessed as reduction in bacterial viability at 20 to 40 uM incubated for 18 hrs relative to control; type: functional; settings: dose 20-40 µM; in short: as §2
# [19] = test system: Staphylococcus aureus; experiment: Antibiofilm activity against Staphylococcus aureus assessed as inhibition of biofilm formation at 2.5 to 5 uM incubated for 18 hrs relative to control; parameters: scale not given: the % may be the effect or the level left; settings: dose 2.5-5 µM
# [20] = test system: Pseudomonas aeruginosa; experiment: Antibiofilm activity against Pseudomonas aeruginosa ATCC 15442 assessed as reduction in bacterial biomass at 40 to 80 uM incubated for 18 hrs by crystal violet staining based assay relative to control; type: functional; parameters: scale not given: the % may be the effect or the level left; settings: dose 40-80 µM; in short: as §4
# [21] = test system: Pseudomonas aeruginosa; experiment: Antibiofilm activity against Pseudomonas aeruginosa ATCC 15442 assessed as reduction in bacterial viability at 50 uM incubated for 18 hrs; type: functional, organism-based; in short: as §2
# [22] = test system: Pseudomonas aeruginosa; experiment: Antibiofilm activity against Pseudomonas aeruginosa ATCC 15442 assessed as reduction in biofilm formation at 25 uM incubated for 18 hrs; type: functional, organism-based; in short: as §5
# [23] = test system: Pseudomonas aeruginosa; experiment: Antibiofilm activity against Pseudomonas aeruginosa ATCC 15442 assessed as reduction in biofilm formation at 100 uM incubated for 18 hrs relative to control; type: functional; parameters: scale not given: the % may be the effect or the level left; in short: as §5
# [24] = test system: Pseudomonas aeruginosa; experiment: Antibiofilm activity against Pseudomonas aeruginosa ATCC 15442 assessed as reduction in bacterial biomass at 2.5 to 320 uM incubated for 18 hrs by crystal violet staining based assay; type: functional, organism-based; settings: dose 2.5-320 µM; in short: as §4
# [25] = test system: Pseudomonas aeruginosa; experiment: Antibiofilm activity against Pseudomonas aeruginosa ATCC 15442 assessed as reduction in bacterial viability at 200 uM incubated for 18 hrs; type: functional, organism-based; in short: as §2
# [26] = test system: Pseudomonas aeruginosa; experiment: Antibiofilm activity against Pseudomonas aeruginosa ATCC 15442 assessed as reduction in bacterial viability at 2.5 to 320 uM incubated for 18 hrs; type: functional, organism-based; settings: dose 2.5-320 µM; in short: as §2
# [27] = test system: Pseudomonas aeruginosa; experiment: Antibiofilm activity against Pseudomonas aeruginosa ATCC 15442 assessed as reduction in bacterial biomass at 1 to 200 uM incubated for 18 hrs by crystal violet staining based assay; type: functional, organism-based; settings: dose 1-200 µM; in short: as §4
structure (smiles),measurement,setting,value
CCn1cc(C(=O)O)c(=O)c2cc(F)c(N3CC[N+](C)(C)CC3)cc21,MIC,[1],25 µM
same,MIC,[2],> 50 µM
C[N+]1(C)CCN(c2cc3c(cc2F)c(=O)c(C(=O)O)cn3C2CC2)CC1.[I-],Activity,[3],50%
same,selectivity ratio,[4],> 32
same,MIC,[1],6.25 µM
same,Activity,[5],60%
same,"viability at 48 h, 200 µM",[6],108%
same,Activity,[7],2 log10CFU
same,MBIC,[8],25 µM
same,Activity,[9],100%
same,Activity,[10],Non-Toxic
same,Activity,[11],inactive
same,Activity,[12],2 log10CFU
same,CC50 at 48 h,[13],> 200 µM
same,Activity,[14],inactive
same,MIC,[2],6.25 µM
same,selectivity ratio,[15],> 32
same,MBIC,[16],50 µM
same,Activity,[17],>90%
CCn1cc(C(=O)O)c(=O)c2cnc(N3CC[N+](C)(C)CC3)nc21,MIC,[1],> 50 µM
same,MIC,[2],> 50 µM
CCn1cc(C(=O)O)c(=O)c2cc(F)c(N3CC[N+](C)(C)CC3)nc21,MIC,[1],50 µM
same,MIC,[2],> 50 µM
CCn1cc(C(=O)O)c(=O)c2cc(F)c(N3CC[N+](C)(C)C(C)C3)c(F)c21 (stereo unspecified),MIC,[1],25 µM
same,MIC,[2],75 µM
O=C(O)C1=Cc2ccccc2N2C[N+]3(CCN(c4cc5c(cc4F)c(=O)c(C(=O)O)cn5C4CC4)CC3)N=C12.[I-],Activity,[18],>90%
same,Activity,[19],>90%
same,Activity,[20],>90%
C[N+]1(C)CCCN(c2cc3c(cc2F)c(=O)c(C(=O)O)cn3C2CC2)CC1.[I-],Activity,[3],50%
same,selectivity ratio,[4],> 32
same,MIC,[1],6.25 µM
same,Activity,[5],60%
same,"viability at 48 h, 200 µM",[6],81.7%
same,Activity,[7],2 log10CFU
same,MBIC,[8],25 µM
same,Activity,[9],100%
same,Activity,[10],Non-Toxic
same,Activity,[18],>90%
same,Activity,[11],inactive
same,Activity,[12],2 log10CFU
same,CC50 at 48 h,[13],> 200 µM
same,Activity,[14],inactive
same,Activity,[19],>90%
same,MIC,[2],6.25 µM
same,selectivity ratio,[15],> 32
same,Activity,[20],>90%
same,MBIC,[16],50 µM
same,Activity,[17],>90%
O=C(O)C1=Cc2ccccc2N2C[N+]3(CCCN(c4cc5c(cc4F)c(=O)c(C(=O)O)cn5C4CC4)CC3)N=C12.[Cl-] (stereo unspecified),Activity,[3],50%
same,selectivity ratio,[4],6.4
same,MIC,[1],25 µM
same,Activity,[21],Active
same,"viability at 48 h, 200 µM",[6],1.55%
same,Activity,[10],Non-Toxic
same,Activity,[22],Active
same,Activity,[12],2 log10CFU
same,CC50 at 48 h,[13],160 µM
same,Activity,[14],inactive
same,MIC,[2],25 µM
same,selectivity ratio,[15],6.4
same,Activity,[23],80%
CCn1cc(C(=O)O)c(=O)c2cc(F)c(N3CC[N+]4(CC3)CN3C(=N4)C(C(=O)O)=Cc4ccccc43)nc21.[I-],Activity,[18],>90%
same,Activity,[19],>90%
same,Activity,[20],>90%
O=C(O)c1cn(C2CC2)c2cc(N3CCNCC3)c(F)cc2c1=O [CIPROFLOXACIN HYDROCHLORIDE],MIC,[1],1.36 µM
same,Activity,[24],Active
same,Activity,[25],Active
same,Activity,[26],Active
same,Activity,[27],inactive
same,MIC,[2],2.72 µM
CCn1cc(C(=O)O)c(=O)c2cc(F)c(N3CC[N+]4(CN5C(=N4)C(C(=O)O)=Cc4ccccc45)C(C)C3)c(F)c21.[I-] (stereo unspecified),Activity,[19],>90%
